Assay results reported in the EternaBench riboswitch data.

System: MS2 coat protein
Experiment: apparent Kd, MS2 coat protein; higher = weaker binding; RNA-MaP array
In short: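 Incubations were done at room temperature with fluorescently labeled MS2 coat protein at 1.5 nM to 3 μM and designed RNAs transcribed on an Illumina sequencing chip from sequenced DNA templates, with or without input ligand. Apparent Kd is the median of binding curves fitted for each cluster. Designs with fewer than 10 measured clusters were excluded.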

[1] = designed as: ON switch for flavin mononucleotide, no ligand
[2] = ligand present: flavin mononucleotide, designed as: ON switch for flavin mononucleotide
[3] = designed as: OFF switch for flavin mononucleotide, no ligand
[4] = ligand present: flavin mononucleotide, designed as: OFF switch for flavin mononucleotide

Row | Sequence | apparent Kd [3] [µM] | apparent Kd [4] [µM] | other results
1 | AGCCGUUGGGAUAGACAUGAGGAUCACCCAUGUAAAAGCGAAGAGGAUAUCAGAAUUAAGACAACAGAGAAGGCAUAAAUACAA |  |  | apparent Kd [1]: 0.0381 µM; apparent Kd [2]: 0.0283 µM
2 | CCUUGUGUGAAGGAUAUAGGUUUAUGUUUCUGUCUAGAAGGUCACACAUGAGGAUCACCCAUGUAUAUCCUAGA | 0.0183 | 0.0517 | 
3 | GUAUUGUAAGGAUAUAGUAGGCCAGUACGAAGGCUUGAGCACUAGAAGGUACAUGAGGAUCACCCAUGUGGUGG | 0.401 | 0.146 | 
4 | AGGCACCAGAGAGGAUAUUAGGACAGCGAACAUGAGGAUCACCCAUGUAUGUUUGUUAGGCGAGCUAAGAAGGCUCCACGGGUU | 0.0069 | 0.00673 | 
5 | GCUGAACAUGAGGAUCACCCAUGUCCGGAUACCAGCGGACCUCAUCGCCCUUGGCAGCCGAACCAACAGCUUGUGGUGUUCACUC |  |  | apparent Kd (designed as: ON switch for theophylline, no ligand): 0.0354 µM; apparent Kd (ligand present: theophylline, designed as: ON switch for theophylline): 0.0499 µM
6 | UAGACUCAGUAGAAGGAUGAUAUUACGAUAUAACGUGACAUGAGGAUCACCCAUGUCUUCUGGUCAUAGGAUAUACGCGAAAUG |  |  | apparent Kd [1]: 0.0456 µM; apparent Kd [2]: 0.0213 µM
7 | CGAUCCUUGCAGAAGGACUAAAACCAAAUACCAGUAGGAUAUGCAACAUGAGGAUCACCCAUGUGACGAAGGAUGCGGGAAAUA | 0.00882 | 0.00869 | 
8 | UUCUGUUCCAAGAAGGUCAAAAUUGAUGCCUCUGAAGGAUAUUGGACAGCCAAGGUCUGUGACAUGAGGAUCACCCAUGUUCAG |  |  | apparent Kd [1]: 0.00672 µM; apparent Kd [2]: 0.00614 µM
9 | CGUGGGUGUGAGCCACAUGAGGAUCACCCAUGUCACAACGUGAGAAGGAACAGGCCCUGUGUCGGUUAGGAUAUCAAACCCUUA | 0.142 | 0.0273 | 
10 | CCUGGGACAUGAGGAUCACCCAUGUGUGUUAUCGGUGCGUGAGAGGAUAUACACAGCGUCCGUUAGUAGAAGGCUCAUGAUGUA | 0.0883 | 0.0525 | 
11 | CACGCCAUAGGAUAUACAUGAGGAUCACCCAUGUGGUGGUAGCAGCCAUAACGGUACAGUAGAAGGAUGUGCGA | 0.274 | 0.171 | 
12 | CAUGGAUAAGGAUAUACAUGAGGAUCACCCAUGUAUAGAAGGAUACAAAGAUAAGAAUGUAGAAGGUAUUGGUU | 0.00975 | 0.00844 | 
13 | GUGGCUUCGGUGAGGAUAUGUCCGAUAAAACUGAGACAGAAGGCACAUGAGGAUCACCCAUGUAGCGUUGAUUC | 0.0175 | 0.0445 | 
14 | AUUCGCCGAGGAUAUAAGUCGUUUGACAUGAGGAUCACCCAUGUUGUCAGUGGAAAUCGUUUAGAAGGCGGCCUCC | 0.0189 | 0.0134 | 
15 | GUGUCUUGGGAGGAUAUCCACUUCACGUCAUAUGGAGAAGGCCCGACAUGAGGAUCACCCAUGUGGUAACUGGC | 0.0257 | 0.0287 | 
16 | GUGUUAUAUCCGUAACAUGAGGAUCACCCAUGUGUGAGAUCGAAGGAUAUCUGUCUGAGCUCAAAAGAGAAGGUCGAUACAAUG | 0.0576 | 0.0449 | 
17 | AACUAAAACGAUAGUCGACAUGAGGAUCACCCAUGUACAAAACAGGAUAUAAGAUUACCGGUGUGUAAGAAGGGUUUGCUAUCA |  |  | apparent Kd [1]: 0.0152 µM; apparent Kd [2]: 0.0126 µM
18 | CCAAUGCAAGGAUAUACAAAAGACUCACUAAAUAGAACAAAACAUGAGGAUCACCCAUGUAGAAGGUGCUGAAC | 0.0123 | 0.0136 | 
19 | GUGCCAAAAGAGGAUAUAUUGACGAUGAUUCGCAUAGAAGGCUUUACAUGAGGAUCACCCAUGUGGGAGUGAUC | 0.614 | 0.184 | 
20 | CAGAGUUCCUAAGGAUAUUGCUGGUCCGCAGUUCAAGAAGGUAGGUAUAAAAUGCUUAAACAUGAGGAUCACCCAUGUCAAGCC |  |  | apparent Kd [1]: 0.00675 µM; apparent Kd [2]: 0.00608 µM
21 | AUGUAGUGCGAGAAGGACUCCCUCUUACACAUGAGGAUCACCCAUGUGCCCUCAAGCUAGACCGAGUAGGAUAUCGACCGCGCC | 0.06 | 0.0436 | 
22 | GUGACACAUGAGGAUCACCCAUGUCAGGAUAUAGGUCAGCAAAGUAACCAUGACGAGACUAGAAGGGACGCGUG | 0.0305 | 0.0225 | 
23 | UCAAGUGAACCAUGGAAACAUUCAAUAGAUACCAGCAUUAAAACCUGCCCUUGGCAGCUAUGAACAUGAGGAUCACCCAUGUGAA |  |  | apparent Kd (designed as: OFF switch for theophylline, no ligand): 0.0185 µM; apparent Kd (ligand present: theophylline, designed as: OFF switch for theophylline): 0.0714 µM
24 | UUGCUAACAGUAGGAUAUUCAAAACAGCGUGAGGAAGAAGGACUAGCGACUUCGUGACAUGAGGAUCACCCAUGUGUAAGGCCA |  |  | apparent Kd [1]: 0.0125 µM; apparent Kd [2]: 0.00989 µM
25 | GAUACAUGAGGAUCACCCAUGUGGGAAAUUCAUCUCAUUAAGAAGGAUAUGCAUCUAAAACUGGAGCAGAAGGUCUGUAUCCCG | 0.087 | 0.0559 | 
26 | AUGUGAGGACAUGAGGAUCACCCAUGUCGGGAACCUCUCGCAGAGGAUAUUCGAGAAGCAACGUUGAAGAAGGCUGGCGAAACC | 0.0181 | 0.0137 | 
